The values below come from ChEMBL document CHEMBL1137990, “Design and synthesis of novel indole beta-diketo acid derivatives as HIV-1 integrase inhibitors” (J Med Chem, 2004).

Some results are limits rather than exact numbers.

Broadly, the EC50 is the midpoint of the concentration-response curve. Lower therefore signals higher potency in that assay. The term CC50 denotes the concentration giving 50% cytotoxicity. High values mean better tolerance by the cells, low ones harm at low concentration. What is called IC50 is the concentration that inhibits the measured activity by half. A higher IC50 goes with a need for much substance.

In data set [1] the test system is Human immunodeficiency virus 1. Nature of the data set: Effective concentration required for the inhibition of HIV-1 cytopathic effect. In kind it is functional, organism-based. Put shortly: (§1)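 CEM-SS human T cells at 5 × 10³ cells/well infected with HIV-1 RF (MOI 0.3). Serial compound dilutions added at once; cultured 6 days at 37 °C, 5% CO₂. Viability read by XTT (0.2 mg/mL, 4 h) absorbance at 450 nm. AZT and dextran sulfate run as controls. Toxicity measured on the same plate in uninfected CEM-SS cells.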
(In general: Cytopathic effects are the visible damage that an infection or toxin causes in cultured cells.)

For a further data set, the system named is CEM-SS. Briefly: Cytotoxic concentration against HIV-1 was evaluated in human T-cell line CEM-SS. In kind it is functional. The gist of the method:
as §1

The target in data set [2] is Human immunodeficiency virus type 1 integrase (Human immunodeficiency virus 1) (UniProt Q7ZJM1). Briefly: Selectivity index against HIV-1 integrase.
Chain of Human immunodeficiency virus type 1 integrase (Human immunodeficiency virus 1) (Q7ZJM1 as listed by the source): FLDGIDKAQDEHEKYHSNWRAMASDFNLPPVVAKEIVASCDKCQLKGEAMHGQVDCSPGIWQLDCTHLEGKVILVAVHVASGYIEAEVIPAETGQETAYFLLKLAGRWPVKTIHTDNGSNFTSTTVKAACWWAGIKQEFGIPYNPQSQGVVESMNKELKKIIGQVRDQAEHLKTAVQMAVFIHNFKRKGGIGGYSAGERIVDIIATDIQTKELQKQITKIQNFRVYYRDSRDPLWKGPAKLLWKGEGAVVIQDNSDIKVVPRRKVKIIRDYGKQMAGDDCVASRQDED
For data set [3], the target named is T1, Human immunodeficiency virus type 1 integrase (Human immunodeficiency virus 1, UniProt Q7ZJM1). Nature of the data set: Inhibitory concentration against HIV-1 integrase mediated 3' processing reaction. Put shortly: (§2)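 Wild-type IN at 200 nM final, preincubated with inhibitor for 30 min at 30 °C in buffer of 50 mM NaCl, 1 mM HEPES pH 7.5, 50 µM EDTA, 50 µM DTT, 10% glycerol, 7.5 mM MnCl₂, 0.1 mg/mL BSA, 10 mM 2-mercaptoethanol, 10% DMSO, 25 mM MOPS pH 7.2. Then 20 nM 5′-³²P-labeled linear oligonucleotide substrate added, 1 h more; quenched with formamide/EDTA loading dye; products resolved on gel.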
T1 sequence (Q7ZJM1 whole entry): as the sequence (Q7ZJM1 as listed by the source) above

Data set [4] is described as follows: Therapeutic index is the ratio of CC50 to that of EC50. The following applies: human; read-out: Therapeutic index. Put shortly:
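CC50/EC50 ratio, both values from the same plate. CEM-SS cells were infected with HIV-1 RF (MOI 0.3) or left uninfected, with serial compound dilutions. Cultures ran 6 days at 37 °C. Viability was read by XTT absorbance at 450 nm.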

Data set [5] concerns the target T1, Human immunodeficiency virus type 1 integrase. Briefly: Inhibitory concentration against HIV-1 integrase mediated strand transfer reaction. Put shortly:
as §2

For `Cn1cc(/C(O)=C/C(=O)C(=O)O)c2ccccc21`, a half-maximal effect in data set [1] (EC50) was put at 37 µM. Moreover, the CC50 in the data set on CEM-SS was above 200 µM. The same molecule returned a Selectivity index in data set [2] of 50. Also, the IC50 in data set [3] is 100 µM; in data set [5] it was 2 µM. Also, the selectivity ratio in data set [4] is above 5.4.
`CCn1c(C(=O)CC(=O)C(=O)OC)cc2cc3c(cc21)OCO3` returned an EC50 in data set [1] above 75 µM. Further, the CC50 in the data set with CEM-SS was found to be 75 µM. This molecule also registered a Selectivity index in data set [2] of 1.3. In addition, the half-inhibitory concentration (IC50) worked out at 85 µM in data set [3] and 65 µM in data set [5].
Molecule `CCn1cc(C(=O)CC(=O)C(=O)OC)c2ccccc21` came in with an EC50 in data set [1] of 19 µM. The CC50 with CEM-SS was above 200 µM. Besides, the Selectivity index in data set [2] was above 3.8. Besides, the figures for the IC50 in data set [3] and in data set [5] were above 100 µM and 26 µM, respectively. Besides, the selectivity ratio in data set [4] was above 10.5.
In turn, `COC(=O)C(=O)CC(=O)c1cn(C)c2cc3c(cc12)OCO3` had an EC50 in data set [1] above 31 µM. In addition, it took 31 µM to reach half-maximal cytotoxicity in the data set on CEM-SS (CC50). Moreover, the Selectivity index in data set [2] is above 1.6. In addition, the figures for the IC50 in data set [3] and in data set [5] were above 100 µM and 60 µM, respectively.
In turn, `CCn1c(/C(O)=C/C(=O)C(=O)O)cc2cc3c(cc21)OCO3` had an EC50 in data set [1] above 57 µM. In the data set on CEM-SS, this molecule returned a CC50 of 57 µM. In data set [2], the Selectivity index is 11. The half-maximal inhibitory concentration (IC50) in data set [3] turned out to be 55 µM; in data set [5], 5 µM.
The matching figures for `COC(=O)C(=O)CC(=O)c1cc2ccccc2n1C`: above 106 µM, 106 µM, 2, 100 µM and 45 µM.
With `CCn1cc(/C(O)=C/C(=O)C(=O)O)c2ccccc21`, in data set [1], the EC50 came out at 9 µM. The molecule further registered a CC50 in the data set on CEM-SS of 108 µM. Further, the Selectivity index in data set [2] turned out to be 31. The IC50 in data set [3] came out at 93 µM; in data set [5], 3 µM. Moreover, the selectivity ratio in data set [4] came to 12.
In turn, `COC(=O)C(=O)CC(=O)c1cc2cc3c(cc2n1C)OCO3` had an EC50 in data set [1] above 200 µM. Moreover, the CC50 in the data set with CEM-SS is above 200 µM. In data set [2], this molecule came in with a Selectivity index of 2. Moreover, the IC50 in data set [3] amounted to 100 µM; in data set [5], 50 µM.
`Cn1c(/C(O)=C/C(=O)C(=O)O)cc2ccccc21`: the EC50 in data set [1] is above 81 µM. The molecule further registered a CC50 with CEM-SS of 81 µM. Besides, the Selectivity index in data set [2] was found to be 8. The IC50 was determined as 50 µM in data set [3] and 6 µM in data set [5].
As for `O=C(O)C(=O)/C=C(\O)c1cc2ccccc2n1Cc1ccccc1`, in data set [2], the Selectivity index is 20. The IC50 in data set [3] turned out to be 20 µM; in data set [5] it was 1 µM.
On to `Cn1cc(/C(O)=C/C(=O)C(=O)O)c2cc3c(cc21)OCO3`, for which the EC50 in data set [1] is above 108 µM. In the data set on CEM-SS, this molecule yielded a cytotoxic concentration (CC50) of 108 µM. Also, the Selectivity index in data set [2] is 33. Besides, the values for the IC50 in data set [3] and in data set [5] were 100 µM and 3 µM, respectively.
For `CCn1c(/C(O)=C/C(=O)C(=O)O)cc2ccccc21` the same measures were above 110 µM, 110 µM, 10, 16 µM and 1.6 µM.
In the case of `O=C(O)C(=O)/C=C(\O)c1cn(Cc2ccccc2)c2ccccc12`, the Selectivity index in data set [2] was determined as 12. Besides, the figures for the IC50 in data set [3] and in data set [5] were 12 µM and 1 µM, respectively.
The molecule `CCn1c(C(=O)CC(=O)C(=O)OC)cc2ccccc21` showed an EC50 in data set [1] above 60 µM. In the data set on CEM-SS, this molecule registered a CC50 of 60 µM.
Turning to `COC(=O)C(=O)CC(=O)c1cc2cc3c(cc2n1Cc1ccccc1)OCO3`, in data set [1], the EC50 was above 1.1 µM. In the data set on CEM-SS, this molecule gave a CC50 of 1.1 µM. In data set [2], this molecule returned a Selectivity index of 7. In addition, the IC50 in data set [3] was 100 µM; in data set [5] it was 14 µM.
For `Cn1c(/C(O)=C/C(=O)C(=O)O)cc2cc3c(cc21)OCO3` the same measures were above 200 µM, above 200 µM, 5, 11 µM and 2 µM.
Molecule `O=C(O)C(=O)/C=C(\O)c1cc2cc3c(cc2n1Cc1ccccc1)OCO3` came in with an EC50 in data set [1] above 3.8 µM. Also, the midpoint of cytotoxicity in the data set with CEM-SS, the CC50, lay at 3.8 µM. The Selectivity index in data set [2] is 17. The IC50 was 35 µM in data set [3] and 2 µM in data set [5].
Regarding `CCn1cc(/C(O)=C/C(=O)C(=O)O)c2cc3c(cc21)OCO3`, the midpoint of the response in data set [1], the EC50, lay at 123 µM. This molecule came in with a CC50 with CEM-SS above 200 µM. Further, the Selectivity index in data set [2] was 15. Moreover, the IC50 in data set [3] is 45 µM; in data set [5] it was 3 µM. The selectivity ratio in data set [4] is above 1.6.
